A short description of assay [1]: Control value of dHbS(no. of runs=1). Type of assay: functional. The essentials:
(§1)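 Deoxy-HbS control tube with buffer in place of the compound: HbS in 0.15 M phosphate was deoxygenated with dithionite (1.06 M stock) in a sealed EPR tube. It was spun with each run's set of six tubes, alongside four drug tubes and a 40 mM phenylalanine standard. The value is the HbS solubility in g/dL, used as the denominator of the solubility ratio.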

Assay [2] in a line: Evaluated for antisickling activity, and ratio was calculated as solubility HbS (g/dL) / solubility HbS control(g/dL) at a concentration of 20 mM. It counts as functional. The essentials:
(§2)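 Hofrichter-type antigelling assay. Acids were dissolved as sodium salts (sodium bicarbonate) at 0.18 M stock in 0.15 M phosphate, pH 7.4. Aliquots went into HbS (stock around 35 g%) with dithionite as deoxygenant; EPR tubes were sealed and spun. Final drug was 5, 10, 20 and 40 mM. Each six-tube run held a buffer-only deoxy-HbS control and a 40 mM phenylalanine standard. Ratio = soluble HbS with drug / control (g/dL).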

Assay [3] in a line: Evaluated for antisickling activity, and ratio was calculated as solubility HbS (g/dL) / solubility HbS control(g/dL) at a concentration of 5 mM. Type of assay: functional. The essentials: as §2
Assay [4] can be described thus: Evaluated for antisickling activity, and ratio was calculated as solubility HbS compound (g/dL) / solubility HbS control(g/dL) at a concentration of 40 mM. It counts as functional. The essentials:
as §2

Assay [5] is described as follows: Evaluated for antisickling activity, and initial HbS concentration was reported, values from different experiments (no. of runs=1). Type of assay: functional. The essentials:
(§3)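 Hofrichter-type antigelling assay: the compound was made up as its sodium salt (0.18 M stock) in 0.15 M phosphate buffer, pH 7.4, with sodium bicarbonate. It was diluted with buffer and added to HbS (about 35 g % in 0.15 M phosphate), then dithionite (1.06 M stock) was added and the EPR tubes were sealed. Final drug levels were 5, 10, 20 and 40 mM. Initial HbS (g/dL) is the level after drug and dithionite addition, the same in all six tubes of a run.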

The nature of assay [6]: Evaluated for antisickling activity, and ratio was calculated as solubility HbS (g/dL) / solubility HbS control(g/dL) at a concentration of 10 mM. Type of assay: functional. The method in brief: as §2
Assay [7] in a line: Control value of dHbS(no. of runs=3). Type of assay: functional. The essentials:
as §1

The nature of assay [8]: Compound was evaluated for antisickling activity, and initial HbS concentration was reported, values from different experiments (no. of runs=3). Type of assay: functional. The method in brief:
as §3

Assay [9] is described as follows: Evaluated for antisickling activity, and initial HbS concentration was reported, values from different experiments (no. of runs=2). Type of assay: functional. The essentials:
as §3

Assay [10] is described as follows: Control value of dHbS(no. of runs=2). It counts as functional. The method in brief:
as §1

Assay [11] in a line: Compound was evaluated for antisickling activity, and initial HbS concentration was reported, values from different experiments (no. of runs=1).
Assay [12] is described as follows: Control value of dHbS (no. of runs=1). Type of assay: functional. The essentials:
as §1

Assay [13] is described as follows: Compound was evaluated for antisickling activity, and initial HbS concentration was reported, values from different experiments (no. of runs=1). Type of assay: functional. The method in brief:
as §3

Assay [14] is described as follows: Compound was evaluated for antisickling activity, and ratio was calculated as solubility HbS compound (g/dL) / solubility HbS control(g/dL) at a concentration of 40 mM (for 173 assays). It counts as functional. The essentials:
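Phenylalanine reference standard at 40 mM, included in every six-tube set of the sealed-tube dithionite-deoxygenated HbS sedimentation solubility assay, pH 7.4 phosphate. Ratio = soluble HbS with Phe / soluble HbS in the buffer control (g/dL). Reported as mean and standard deviation over 173 assays.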

The nature of assay [15]: Control value of dHbS (no. of runs=2). Type of assay: functional. The method in brief: as §1

`CCCCCCCC(=O)Nc1cc(OCC(=O)O)cc(C(=O)O)c1` showed a Control value in [1] of 16.3 g/dL. Also, the Ratio is 1.23 in [2], 1.04 in assay [3], 1.43 in [4] and 1.1 in assay [6]. In [5], this compound yielded a Concentration of 24.3 g/dL.
`CC(C)(C)C(=O)N1CCCC1C(=O)O` (stereo unspecified) gave a Control value in assay [1] of 16.1 g/dL. Besides, the Ratio in [2] is 1.05; in assay [3], 1.03; in assay [4], 1.07; in assay [6] it was 1.05. In assay [5], the Concentration turned out to be 22.9 g/dL.
As for `O=C(O)COc1cc(NC(=O)c2ccc(Cl)c(Cl)c2)cc(C(=O)O)c1`, in [7], the Control value is 16.9 g/dL. The Ratio in assay [2] was 1.35; in [3], 1.09; in assay [4] it was 1.45; in assay [6], 1.19. In addition, in [8], the Concentration was 24.8 g/dL.
Take `O=C(O)c1ccccc1OC(=O)C1CCCN1C(=O)CCC(O)c1ccccc1` (stereo unspecified): the Concentration in assay [9] amounted to 24.5 g/dL. In addition, the Ratio is 1 in [2], 0.99 in assay [3], 1.15 in assay [4] and 0.98 in assay [6]. In addition, in assay [10], the Control value was determined as 17.6 g/dL.
`O=C(O)c1ccccc1OC(=O)C1CCCN1C(=O)COc1ccccc1` (stereo unspecified) displayed a Control value in assay [1] of 17.1 g/dL. Moreover, the Ratio is 1.02 in [2], 0.987 in [3], 1.08 in assay [4] and 1.02 in assay [6]. In assay [5], this compound displayed a Concentration of 24 g/dL.
Regarding `O=C(O)COc1cc(NC(=O)c2ccc(Cl)cc2)cc(C(=O)O)c1`, the Concentration in assay [11] was found to be 24 g/dL. The Ratio in [2] was 1.34; in assay [3], 1.07; in assay [4] it was 1.38; in assay [6], 1.16. The same compound yielded a Control value in assay [12] of 17.1 g/dL.
As to `O=C(O)COc1cc(NC(=O)c2ccc(Br)cc2)cc(C(=O)O)c1`, in assay [1], the Control value turned out to be 17.4 g/dL. Besides, the Ratio in [2] is 1.24; in [3] it was 1.02; in [4], 1.32; in assay [6], 1.08. This compound registered a Concentration in assay [5] of 24 g/dL.
Consider `O=C(O)c1ccccc1OC(=O)C1CCCN1C(=O)CCc1ccccc1` (stereo unspecified), for which the Ratio was 0.983 in [2], 0.951 in assay [4] and 0.988 in assay [6]. In [13], the Concentration was 23.4 g/dL.
Consider `CCC(=O)Nc1cc(OCC(=O)O)cc(C(=O)O)c1`, for which, in [1], the Control value was found to be 16.6 g/dL. Also, the Ratio in assay [2] was 1.07; in [3], 1; in assay [4] it was 1.15; in assay [6] it was 1.03. This compound came in with a Concentration in assay [5] of 24.3 g/dL.
With `N[C@@H](Cc1ccccc1)C(=O)O`, the Concentration in [9] amounted to 24.5 g/dL. The Ratio in assay [2] is 1.09; in [3] it was 1.04; in assay [4], 1.18; in assay [6], 1.05; in [14] it was 1.18. Moreover, in assay [10], the Control value was 17.3 g/dL.
With `O=C(O)C1CCCN1C(=O)Cc1ccccc1` (stereo unspecified), in [9], the Concentration turned out to be 24.5 g/dL. The Ratio in [2] is 1.06; in assay [3] it was 1; in [4], 1.13; in [6], 1.01. Also, the Control value in assay [15] amounted to 17.6 g/dL.
In the case of `CC(C)(C)CC(=O)N1CCCC1C(=O)Oc1ccccc1C(=O)O` (stereo unspecified), the Concentration in assay [9] was determined as 28.3 g/dL. The Ratio in assay [2] was 0.995; in [3], 0.991; in [4], 1.05; in assay [6] it was 1.02. Besides, in assay [10], the Control value was 17.6 g/dL.
As for `O=C(O)c1ccccc1OC(=O)C1CCCN1C(=O)c1ccccc1` (stereo unspecified), the Concentration in assay [9] worked out at 24.5 g/dL. Further, the Ratio in [2] was 1.01; in [3] it was 0.999; in assay [4] it was 1.03; in [6] it was 1. Also, in [10], the Control value was 17.2 g/dL.
In assay [9], `O=C(O)COc1cc(NC(=O)c2ccccc2)cc(C(=O)O)c1` returned a Concentration of 23.8 g/dL. For the same compound, the Ratio is 1.16 in assay [2], 1.06 in assay [3], 1.37 in assay [4] and 1.09 in [6]. In assay [10], this compound returned a Control value of 17.4 g/dL.
Turning to `CC(C)(C)C(=O)N1CCCC1C(=O)Oc1ccccc1C(=O)O` (stereo unspecified), the Control value in assay [1] was determined as 16.5 g/dL. Further, the Ratio in assay [2] is 1.03; in assay [3] it was 0.993; in assay [4], 1.08; in assay [6] it was 1. The Concentration in [5] is 22.9 g/dL.
`O=C(O)c1ccccc1OC(=O)C1CCCN1C(=O)Cc1ccccc1` (stereo unspecified) gave a Control value in assay [1] of 17.1 g/dL. Besides, the Ratio in [2] is 1.05; in [3] it was 1.03; in assay [4], 1.15; in assay [6] it was 1.03. Moreover, the Concentration in assay [5] stood at 24.6 g/dL.
`CC(C)(Oc1ccc(CCNC(=O)c2ccc(Cl)cc2)cc1)C(=O)O` gave a Control value in [7] of 18.2 g/dL. The Ratio in [2] was 0.981; in [3] it was 0.954; in [4], 1.2; in assay [6], 0.932. The Concentration in assay [8] was determined as 24.8 g/dL.
